Activity calls are given as the source filed them. The calls are words filed in the database; no cut-off is given here.
How the values were obtained:
HL60/MX2 [1] = assay: Antiproliferative activity against human HL60/MX2 cells at 290 uM after 72 hrs by MTT assay; format: functional, cell-based
Summary of the method: (§1)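 MTT read-out in leukemia cells exposed 72 h to the highest concentration, 100 µg/ml (290 µM), expressed as % proliferation inhibition. Cells seeded at 1 × 10^4 per well 24 h beforehand; MTT for 4 h, DMF/SDS lysis, 570 nm.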

[2] = Antiproliferative activity against HLMEC after 72 hrs by SRB assay; design: species or system Homo sapiens
Summary of the method: (§2)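 Adherent cells plated at 1 × 10^4 per well 24 h before treatment, then exposed 72 h to compounds diluted from 20 mg/mL DMSO stock (0.01–1000 µg/mL). Fixed in cold 50% TCA at 4°C for 1 h, stained with 0.4% sulforhodamine B, bound dye extracted with 10 mM Tris, OD at 540 nm. Triplicates, 3–5 experiments; IC50 per experiment, mean ± SD.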

MCF10 [3] = assay: Antiproliferative activity against human MCF10 cells after 72 hrs by SRB assay; format: cell-based; conditions: MCF10, 72 h; summary of the method: as §2
MCF7 [4] = assay: Antiproliferative activity against human MCF7 cells after 72 hrs by SRB assay; format: functional, cell-based; conditions: MCF7, 72 h; summary of the method: as §2
HL-60 [5] = assay: Antiproliferative activity against human HL60 cells at 290 uM after 72 hrs by MTT assay; format: functional, cell-based; summary of the method: as §1
BALB/3T3 [6] = assay: Antiproliferative activity against mouse BALB/3T3 cells after 72 hrs by SRB assay; format: cell-based; conditions: BALB/3T3, 72 h; summary of the method: as §2
[7] = Antiproliferative activity against human LoVo/DX cells at 290 uM; format: functional; conditions: read-out: GI
LoVo = assay: Antiproliferative activity against human LoVo cells at 290 uM; format: functional; conditions: read-out: GI
[8] = (§3) Antiproliferative activity against mouse BALB/3T3 cells at 290 uM after 72 hrs by SRB assay; format: cell-based; conditions: BALB/3T3 cells, read-out: GI
Summary of the method: (§4)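 SRB test of adherent cells after 72 h exposure at the highest concentration, 100 µg/ml (290 µM). Cells plated at 1 × 10^4 per well 24 h before treatment; TCA fixation, 0.4% SRB staining, OD 540 nm. Result expressed as % inhibition of proliferation.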

MCF7 [9] = assay: Antiproliferative activity against human MCF7 cells at 290 uM after 72 hrs by SRB assay; format: functional; summary of the method: as §4
A549 = assay: Antiproliferative activity against human A549 cells at 290 uM; format: functional; conditions: read-out: GI
[10] = (§5) Antiproliferative activity against human MCF10 cells at 290 uM after 72 hrs by SRB assay; format: cell-based; conditions: MCF10 cells, read-out: GI; summary of the method: as §4
HL-60 [11] = assay: Antiproliferative activity against human HL60 cells after 72 hrs by MTT assay; format: functional, cell-based; conditions: HL-60, 72 h
Summary of the method: (§6)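 Leukemia cells seeded at 1 × 10^4 per well 24 h before adding compounds (0.01–1000 µg/mL from DMSO stock), exposed 72 h. MTT (5 mg/mL stock) added for 4 h, then DMF/SDS lysis mixture; absorbance at 570 nm read after 24 h. Triplicates per experiment, 3–5 repeats; IC50 calculated per experiment, reported as mean ± SD.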

BALB/3T3 [12] = assay: as §3; format: cell-based; conditions: balb/3t3, 72 h, 290 µM; summary of the method: as §4
[13] = Antiproliferative activity against HLMEC at 290 uM after 72 hrs by SRB assay; conditions: human; summary of the method: as §4
MCF10 [14] = assay: as §5; format: cell-based; conditions: mcf10, 72 h, 290 µM; summary of the method: as §4
HL60/MX2 [15] = assay: Antiproliferative activity against human HL60/MX2 cells after 72 hrs by MTT assay; format: functional, cell-based; conditions: HL60/MX2, 72 h; summary of the method: as §6

Row | Structure (SMILES) | growth inhibition (GI) (HL60/MX2 [1]) | IC50 [2] [µM] | IC50 (MCF10 [3]) [µM] | IC50 (MCF7 [4]) [µM] | growth inhibition (GI) (HL-60 [5]) | IC50 (BALB/3T3 [6]) [µM] | Activity (BALB/3T3 [12]) | growth inhibition (GI) (MCF7 [9]) | also measured
1 | C[C@@]1(C(=O)O)Cc2cc(O)c(O)cc2C2C(Cl)C(=O)N21 (stereo not given in full) | inactive | 1140 | 1960 | 1200 | inactive | 1960 | – | – | –
2 | CC(C)C[C@H](NC(=O)[C@@H](O)[C@H](N)Cc1ccccc1)C(=O)O [UBENIMEX] | – | – | – | 150 | – | – | – | – | inhibition of growth at 290 µM [7]: 26.9%; inhibition of growth at 290 µM (LoVo): 54.8%; inhibition at 72 h, 290 µM [8]: 37.7%; inhibition of growth at 290 µM (MCF7 [9]; MCF7, 72 h, read-out: GI): 63.8%; inhibition of growth at 290 µM (A549): 48%; inhibition at 72 h, 290 µM [10]: 26.9%
3 | O=C(O)C1Cc2cc(O)c(O)c(Br)c2C=N1 (stereo not given) | inactive | 126 | 904 | 224 | – | 183 | – | – | IC50 (HL-60 [11]): 156 µM
4 | O=C(O)C1Cc2cc(O)c(I)cc2C=N1 (stereo not given) | inactive | – | – | – | inactive | – | Non-Toxic | inactive | Activity [13]: Non-Toxic; Activity (MCF10 [14]): Non-Toxic
5 | CCOC(=O)C(Cc1cc(OCc2ccccc2)cc(OCc2ccccc2)c1)(NC=O)C(=O)OCC | inactive | 46.5 | – | – | inactive | 68.6 | – | inactive | –
6 | O=C(O)C1Cc2cc(O)c(Br)c(O)c2C=N1 (stereo not given) | inactive | – | – | – | inactive | – | Non-Toxic | inactive | Activity [13]: Non-Toxic; Activity (MCF10 [14]): Non-Toxic
7 | COc1cc2c(cc1OC)CCC(C(=O)OCc1ccccc1)(C(=O)OCc1ccccc1)N=C2 | – | 657 | – | 734 | inactive | 929 | – | – | –
8 | O=C(O)C1CCc2cc(O)c(O)cc2C=N1 (stereo not given) | inactive | 1590 | 3330 | 1700 | inactive | – | Non-Toxic | – | –
9 | O=C(O)C1Cc2c(O)c(O)cc(Br)c2C=N1 (stereo not given) | – | 562 | 1440 | 660 | – | 1260 | – | – | IC50 (HL60/MX2 [15]): 247 µM; IC50 (HL-60 [11]): 104 µM
10 | O=C(O)C1Cc2cc(O)cc(O)c2C=N1 (stereo not given) | inactive | – | – | – | inactive | – | Non-Toxic | inactive | Activity [13]: Non-Toxic; Activity (MCF10 [14]): Non-Toxic
11 | O=C(O)C1Cc2cc(O)c(O)c(I)c2C=N1 (stereo not given) | inactive | 307 | 897 | 342 | inactive | – | Non-Toxic | – | –
12 | O=C(O)C1Cc2cc(O)c(O)cc2C=N1 (stereo not given) | inactive | 1550 | – | 1240 | inactive | 1830 | – | – | –
13 | O=C(O)C1Cc2cc(O)c(O)c(O)c2C=N1 (stereo not given) | – | 150 | 249 | 84.7 | – | 235 | – | – | IC50 (HL60/MX2 [15]): 149 µM; IC50 (HL-60 [11]): 124 µM

Reference: ChEMBL document CHEMBL4428115, “Molecular docking studies, biological and toxicity evaluation of dihydroisoquinoline derivatives as potential anticancer agents” (Bioorg Med Chem, 2016)
